Among the data in ChEMBL document CHEMBL1125593, “Synthesis and biological evaluation of substituted benzenesulfonamides as novel potent membrane-bound phospholipase A2 inhibitors” (1991) are IC30, Inhibition rate and inhibition values, retold here.

For assay [1], the system named is membrane-bound phospholipase A2 (Oryctolagus cuniculus). Put plainly: Tested in vitro for inhibition of phospholipase A2 (PLA2) in rabbit heart membranes.
Assay [2] concerns Rattus norvegicus. Put plainly: Compound was tested for the % inhibition rate of infarct size (myoglobin depleted area) on iv administration 15 min prior to the ligation at a dose of 1.0 mg/kg. In kind it is functional.
The subject of assay [3] is Rattus norvegicus. Put plainly: Compound was tested for the % inhibition rate of infarct size (myoglobin depleted area) on iv administration 15 min prior to the ligation at a dose of 0.3 mg/kg. Format: functional.
In assay [4] the test system is Rattus norvegicus. Put plainly: Compound was tested for the % inhibition rate of infarct size (myoglobin depleted area) on iv administration 15 min prior to the ligation at a dose of 0.1 mg/kg. In kind it is functional.
The test system of assay [5] is membrane-bound phospholipase A2 (Oryctolagus cuniculus). Put plainly: Compound was tested for the percent inhibition of phospholipase A2 (PLA2) in rabbit heart membranes at a concentration of 100 uM.
The test system of assay [6] is Rattus norvegicus. The assay can be described thus: Compound was tested for the % inhibition rate of infarct size (myoglobin depleted area) on iv administration 15 min prior to the ligation at a dose of 1 mg/kg. Format: functional.
The subject of assay [7] is Rattus norvegicus. Put plainly: Compound was tested for the % inhibition rate of infarct size (myoglobin depleted area) on iv administration 15 min prior to the ligation at a dose of 10 mg/kg. In kind it is functional.
The test system of assay [8] is Rattus norvegicus. Put plainly: Compound was tested for the % inhibition rate of infarct size (myoglobin depleted area) on sc administration 15 min prior to the ligation at a dose of 75.0 mg/kg. The settings on record: route subcutaneous. In kind it is functional. The gist of the method:
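Sprague-Dawley rats (180–260 g) were anesthetized with diethyl ether and the left main coronary artery was ligated 1–2 mm from its origin for 3 h. Compound was given sc 15 min before ligation, and rats dying within 3 h were excluded. Infarct size was scored as the myoglobin-depleted area by immunohistochemistry and image analysis, with inhibition taken versus untreated animals, mean ± SEM.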

A word on the IC30: it is the concentration needed for an effect of 30%. Read a high IC30 as a need for much substance. For orientation: inhibition means the change of the read-out against control, counted positive when it falls. A lower inhibition goes with little suppression.

In turn, `CN(C(=O)/C=C/c1ccc(O)c(O)c1)c1ccc(S(=O)(=O)NC2CCCCC2)cc1` yielded an IC30 in assay [1] of 1450 nM. In other words, the single-digit micromolar range.
On to `CN(C(=O)/C=C/c1ccc(S(C)(=O)=O)cc1)c1ccc(S(=O)(=O)NC2CCCCCC2)cc1`, for which the IC30 in assay [1] amounted to 16 nM.
The same measure, in the same setting: as for `CN(C(=O)/C=C/c1ccc(-n2ccnc2)cc1)c1ccc(S(=O)(=O)NC2CCCCCC2)cc1`, the figure is 450 nM.
On to `CN(C(=O)/C=C/c1ccc(S(C)(=O)=O)cc1)c1ccc(S(=O)(=O)N2CCN(CCc3ccccc3)CC2)cc1`, for which the IC30 in assay [1] was found to be 63 nM. Against the preceding molecule, the IC30 is about 7.1-fold lower.
Take `CN(C(=O)/C=C/c1ccc(S(C)(=O)=O)cc1)c1ccc(S(=O)(=O)N2CCCN(CCc3ccccc3)CC2)cc1`: it took 25 nM to reach the 30% level in assay [1] (IC30). Compared with the last molecule, the IC30 is about 2.5-fold lower.
On the same count and under the same terms, as for `CN(C(=O)/C=C/c1ccc(C#N)cc1)c1ccc(S(=O)(=O)NC2CCCCCC2)cc1`, the figure is 200 nM.
The same measure, in the same setting: with `CN(C(=O)/C=C/c1ccc(S(C)(=O)=O)cc1)c1ccc(S(=O)(=O)NC2CCCCN(Cc3ccccn3)C2)cc1` (stereo not drawn) the figure was 49 nM.
Take `COc1ccc(CCN(C)CCCC(C#N)(c2ccc(OC)c(OC)c2)C(C)C)cc1OC` (stereo not drawn): the Inhibition rate with Rattus norvegicus [2] came out at 19.2%; with Rattus norvegicus [3] it was 0.1%; in the assay on Rattus norvegicus [4], 0.7%.
For `CN(C(=O)/C=C/c1ccc(O)c(O)c1)c1ccc(S(=O)(=O)NC2CCCCCC2)cc1`, the IC30 in assay [1] worked out at 1750 nM.
For `CN1CCC(NS(=O)(=O)c2ccc(N(C)C(=O)/C=C/c3ccc(S(C)(=O)=O)cc3)cc2)CC1`, the IC30 in assay [1] came to 1000 nM.
The same measure, in the same setting: with `NS(=O)(=O)c1ccc(NC(=O)/C=C/c2ccc(O)c(O)c2)cc1` the figure was 25000 nM; with `Cc1cccc(CCN(C)S(=O)(=O)c2ccc(N(C)C(=O)/C=C/c3ccc(S(C)(=O)=O)cc3)cc2)n1`, 65 nM.
With `CN(C(=O)/C=C/c1ccc(S(C)(=O)=O)cc1)c1ccc(S(=O)(=O)NC2CCN(Cc3ccccc3)CC2)cc1`, the Inhibition rate in the assay with Rattus norvegicus [2] is on record as 22.1%; in the assay on Rattus norvegicus [3] it was 20.9%; with Rattus norvegicus [4] it was 1.6%. The molecule also registered an IC30 in assay [1] of 28 nM.
In assay [1], `CN(C(=O)/C=C/c1ccc(S(C)(=O)=O)cc1)c1ccc(S(=O)(=O)NCc2ccccn2)cc1` came in with an IC30 of 260 nM. This counts as sub-micromolar.
Still for that read-out and setting: as for `CN(C(=O)/C=C/c1ccc(S(C)(=O)=O)cc1)c1ccc(S(=O)(=O)N2CCN(Cc3ccccc3)CC2)cc1`, the figure is 220 nM; as for `CN(C(=O)/C=C/c1ccc(O)c(O)c1)c1ccc(S(=O)(=O)NC2Cc3ccccc3C2)cc1`, 4640 nM; as for `CC(C)CN1CCC(NS(=O)(=O)c2ccc(N(C)C(=O)/C=C/c3ccc(S(C)(=O)=O)cc3)cc2)CC1`, 51 nM.
In assay [5], `COC(=O)c1sccc1NC(=O)/C=C/c1ccc(O)c(O)c1` returned an inhibition of 31.6%.
`CN(C(=O)/C=C/c1ccc(S(C)(=O)=O)cc1)c1ccc(S(=O)(=O)NCCc2ccccn2)cc1` had an IC30 in assay [1] of 210 nM.
Still for that read-out and setting: with `CN(C(=O)/C=C/c1ccc(S(C)(=O)=O)cc1)c1ccc(S(=O)(=O)NC2CCCCN(Cc3ccccc3)C2)cc1` (stereo not drawn) the figure was 25 nM; with `CN(C(=O)/C=C/c1ccc(O)c(F)c1)c1ccc(S(=O)(=O)NC2CCCCCC2)cc1`, 5330 nM.
Molecule `CC(C)NS(=O)(=O)c1ccc(N(C)C(=O)/C=C/c2ccc(O)c(O)c2)cc1` returned an IC30 in assay [1] of 30000 nM.
`CN(C(=O)/C=C/c1ccc(O)cc1)c1ccc(S(=O)(=O)NC2CCCCCC2)cc1` displayed an IC30 in assay [1] of 1240 nM.
The same measure, in the same setting: as for `CNS(=O)(=O)c1ccc(N(C)C(=O)/C=C/c2ccc(O)c(O)c2)cc1`, the figure is 44000 nM.
In assay [1], `CN(C(=O)/C=C/c1ccc(S(C)(=O)=O)cc1)c1ccc(S(=O)(=O)N2CCCN(Cc3ccccc3)CC2)cc1` yielded an IC30 of 64 nM.
Same read-out and setting: with `CN(C(=O)/C=C/c1ccc(O)c(O)c1)c1ccc(S(=O)(=O)NC2CCCC2)cc1` the figure was 5430 nM.
On the same count and under the same terms, with `CN(C(=O)/C=C/c1ccc(O)c(O)c1)c1ccc(S(N)(=O)=O)cc1` the figure was 13300 nM; with `CN(C(=O)/C=C/c1ccc([N+](=O)[O-])cc1)c1ccc(S(=O)(=O)NC2CCCCCC2)cc1`, 190 nM; with `CN(C(=O)/C=C/c1ccc(O)c(O)c1)c1ccc(S(=O)(=O)NC2CCc3ccccc3C2)cc1` (stereo not drawn), 5070 nM.
As for `Cc1cccc(CCNS(=O)(=O)c2ccc(N(C)C(=O)/C=C/c3ccc(S(C)(=O)=O)cc3)cc2)n1`, the Inhibition rate in the assay on Rattus norvegicus [6] was found to be 5.6%; in the assay on Rattus norvegicus [7], 21.9%. The molecule further had an IC30 in assay [1] of 66 nM.
In the assay with Rattus norvegicus [8], `CCN(CC)CCCC(C)Nc1c2ccc(Cl)cc2nc2ccc(OC)cc12` (stereo not drawn) [QUINACRINE] came in with an Inhibition rate of 37.4%.
In the case of `CN(C(=O)/C=C/c1ccc(O)c(O)c1)c1ccc(S(=O)(=O)NC2CCc3ccccc32)cc1` (stereo not drawn), in assay [1], the IC30 was found to be 6100 nM.
Turning to `CN(C(=O)/C=C/c1ccc(S(C)(=O)=O)cc1)c1ccc(S(=O)(=O)NC2CCN(CCc3ccccc3)CC2)cc1`, the Inhibition rate in the assay with Rattus norvegicus [2] is 22.5%; with Rattus norvegicus [3], 18.7%; in the assay on Rattus norvegicus [4], 7%. This molecule also registered an IC30 in assay [1] of 9 nM.
